WT yeast gro inh: growth inhibition of WT yeast, mitochondrial fusion screen. mitochondrial fusion phenotypic screen, WT strain. inhibition, % at 10 µM. hit rate 2.1% among 190,000. AID 1362; in the data active means inhibition above about 58%; tested in S. cerevisiae
ROMK mod: human ROMK K+ channel modulation, primary screen; P48048; Tet-inducible ROMK, thallium flux fluorescence; actives lie on both sides; B-score at 10 µM; hit rate 2% among 130,000; AID 1918;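 active means signal ratio slope over the read window, or its plate-corrected B-score, at least 3 SD from the plate mean, either direction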;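 further: B-score of the F/F0 ratio slope over 7 to 12 s after thallium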
Cl transport mod: modulates chloride dependent transport by human KCC2. KCC2 cells, thallium flux FluoZin-2 fluorescence. B-score of Tl+ flux slope (higher = more flux/activation; lower = inhibition) at 10 µM. hit rate 2.2% among 190,000. AID 1456;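 active means thallium flux slope and its plate-corrected score both differing from the plate sample mean at a set confidence after two filtering rounds, in either direction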;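 further: slope of fluorescence scaled to starting intensity during 10 to 20 s after thallium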
14-3-3 Bad inh: disrupts binding of bovine 14-3-3 zeta to phospho-Bad peptide; P63103; TR-FRET 14-3-3zeta/Dy647-pBad peptide displacement, 1 h; inhibition, % at 21.7 µM; hit rate 0.71% among 220,000; AID 781;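 active means inhibition above about 70%, limit read from the data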;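 further: 0% = full 14-3-3 plus peptide FRET controls and 100% = background without 14-3-3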
Target sequence (P63103 whole entry, looked up): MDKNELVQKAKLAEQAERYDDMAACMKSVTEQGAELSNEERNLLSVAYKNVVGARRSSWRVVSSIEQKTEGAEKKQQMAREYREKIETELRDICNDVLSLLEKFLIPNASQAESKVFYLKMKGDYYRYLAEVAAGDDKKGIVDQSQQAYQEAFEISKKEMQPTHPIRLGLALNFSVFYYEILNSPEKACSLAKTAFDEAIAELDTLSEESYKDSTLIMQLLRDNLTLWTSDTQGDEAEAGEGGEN
p47phox inh: p47phox (human) inhibition; P14598; p47phox/p22phox peptide binding, fluorescence polarization, 2 h; inhibition, % at 24.7 µM; hit rate 0.53% among 220,000; AID 1274;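 active means inhibition above about 30%, limit read from the data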;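 further: 0% = p47phox with labelled peptide and 100% = labelled peptide alone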
RBBP9 inh: inhibitors of human serine hydrolase RBBP9 | inhibition, % at 7.94 µM | hit rate 0.2% among 220,000 | recombinant RBBP9, FP-Rh probe fluorescence polarization | O75884;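 active means inhibition above the campaign mean of all tested compounds plus 3 SD, cut at about 14% in these data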;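 further: plate controls were DMSO wells with RBBP9 for no effect and wells lacking RBBP9 protein for full effect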
Target sequence (O75884 whole entry, looked up): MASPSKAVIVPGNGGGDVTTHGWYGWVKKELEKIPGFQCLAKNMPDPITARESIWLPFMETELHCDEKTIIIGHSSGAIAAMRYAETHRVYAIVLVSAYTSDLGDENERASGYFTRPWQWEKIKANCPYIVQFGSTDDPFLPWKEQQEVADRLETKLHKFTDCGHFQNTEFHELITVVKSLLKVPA
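Measured by: FP readout at 525/598 nm; material: recombinant human RBBP9; also added: Serine-hydrolase probe FP-Rh, 375 nM pre-mixing; medium: Tris buffer pH 8.0, NaCl, Pluronic; replication: one well per compound; doses: one concentration, 7.94 µM nominal, 0.794% DMSO; timing: preincubation 30 min plus labeling 45 min at 25 °C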
Numbers without * were called inactive; nt = no result shown; [ ] = another dose, or the depositor's remark. A selection: hits, their analogues and other compounds. The true share with any hit is near 5.8%.

SMILES | WT yeast gro inh | ROMK mod | Cl transport mod | 14-3-3 Bad inh | p47phox inh | RBBP9 inh
CC(=O)Nc1ccc2nc(NC(=O)COc3cccc(C)c3)sc2c1 | 16 | 0.19 | 0.098 | 22 | -12 | 4
CSc1ccc(CN(C)CC(=O)Nc2ccc(C)cc2Br)cc1 | 62* | 0.11 | -0.78 | -262 | -6 | -2
CN(C)CCCNC(NC(=O)/C=C/c1ccccc1)C(Cl)(Cl)Cl (centres undefined) | nt | nt | 0.021 | 1 | -13 | 8
O=[N+]([O-])c1cc(/C=N/O)ccc1Oc1cccc(Cl)c1 | 72* | -0.89 | -1.4 | 7 | -10 | -2
O=C(NCc1cccnc1)Nc1ccc(F)cc1F | -3 | 0.12 | 0.3 | 87* | -8 | -8
CCC(=O)NCc1cc(-c2nn(C)c(=O)c3ccccc23)ccc1C | 2 | nt | nt | -2 | -2 | 2
O=C1NN=C(c2ccc(Cl)cc2)CC1c1c[nH]c2ccccc12 (centres undefined) | 66* | -0.74 | 0.65 | -12 | -20 | 0
c1coc(CN2CCN(C(c3cccs3)c3nnnn3C3CCCC3)CC2)c1 (centres undefined) | 6 | nt | -0.49 | 77* | -14 | 1
Cc1ccc(-c2csc(NC(=O)CSc3nc(C)cc(=O)[nH]3)n2)cc1 | 33 | -2.8 | -4.2* | 13 | 2 | -7
O=C(c1ccco1)N1CCN(c2c(-c3ccccc3)c3cc(Cl)ccc3[nH]c2=O)CC1 | 86* | 0.31 | 0.03 | -22 | -2 | -3
O=C(NNC(=S)Nc1cccc2ccccc12)c1cccc(Br)c1 | nt | -0.48 | 14* | nt | -3 | -5
CCOc1cc(-c2nc(C)c(C(C)=O)n2O)ccc1OCC(=O)Nc1cccc(C)c1 | 62* | -0.98 | -0.37 | -4 | -4 | -2
S=c1[nH]nc(-c2cc3c(s2)-c2ccccc2CC3)o1 | 46 | nt | 95* | -8 | -13 | -5
COc1cc(C)c(CNc2ccc(OC)c(OC)c2)cc1C | 25 | -0.74 | nt | 80* | 17 | 1
COc1cccc(/C=C/C(=O)OCC(=O)Nc2ccc(Cl)c(S(=O)(=O)N(C)C)c2)c1OC | 18 | -0.046 | -1.6 | -10 | -40 | -19
COc1ccc(Cl)cc1C(=O)Nc1cccc(-c2ccc3nncn3n2)c1 | 1 | 0.11 | -1.3 | 17 | 33* | -5
CCCc1[nH]c(=O)c(C#N)c2c1CCCC2 | -5 | nt | 0.22 | 3 | -6 | -5
CCOC(=O)C(C)Oc1cccc2c(=O)n(CC(=O)NCc3ccccc3)ccc12 (centres undefined) | nt | 1.9 | 0.11 | 6 | -5 | -5
O=C(CSc1nc2ccccc2c(=O)n1-c1ccccc1)N1CCCc2ccccc21 | 13 | -0.93 | -1.5 | 9 | -36 | 1
O=C(Cc1ccccc1)Nn1cnc2ccccc21 | -10 | nt | 0.73 | 78* | -5 | -11
Cc1ccc(NC(=O)Nc2cccc([N+](=O)[O-])c2)cc1F | 38 | nt | 0.29 | -8 | -9 | -14
Cn1nc(-c2ccccc2)cc1NS(=O)(=O)c1ccc(C#N)cc1 | nt | -0.079 | -0.18 | -1 | -7 | -7
Cc1cc(N2CCN(C(c3ccccc3)c3ccc(Cl)cc3)CC2)n2ncnc2n1 (centres undefined) | 74* | 0.48 | -0.61 | 6 | -7 | -9
COCCCNCC(=O)c1c(N)n(Cc2ccccc2)c(=O)n(C)c1=O | 9 | nt | -0.1 | 75* | -7 | 6
CCN(Cc1cc2ccccc2[nH]c1=O)C(=O)c1cccc([N+](=O)[O-])c1 | nt | nt | 0.32 | -8 | -14 | 4
CCc1ccc(OCC(=O)Nc2ccc(N3CCN(S(C)(=O)=O)CC3)cc2)cc1 | -10 | -0.018 | -0.36 | -1 | nt | -6
C#CCOCCOCCOCCNc1nc(N2CCN(C(=O)[C@H](CCCCN)n3cc(CCCC)nn3)CC2)nc(N2CCN(C(=O)[C@H](Cc3ccc(O)cc3)n3cc(CCO)nn3)CC2)n1 | 5 | 0.11 | 1.4 | 42 | 63* | 2
O=C(CN1CCN(c2ccccc2)CC1)Nc1ccc(Oc2ccccc2)cc1 | 60* | -0.84 | nt | -3 | -8 | 7
CN1CCN(c2ccc(C(=O)c3ccc(Br)cc3)cc2[N+](=O)[O-])CC1 | 37 | -0.083 | 0.19 | -6 | -1 | -6
CNc1ccc([N+](=O)[O-])cc1-c1nc2ccccc2[nH]c1=O | nt | nt | 0.016 | 73* | 19 | 7

Assay outcomes from PubChem.
